Data taken from ChEMBL document CHEMBL3425450, “Neuroactive Steroids. 1. Positive Allosteric Modulators of the (γ-Aminobutyric Acid)A Receptor: Structure-Activity Relationships of Heterocyclic Substitution at C-21” (J Med Chem, 2015).
In brackets after ≈: the same amount, converted by molar mass.

Assays:
[1] = target: GABA-A receptor; agonist GABA site; test: Positive allosteric modulation of recombinant alpha1beta2gamma2 GABAA receptor (unknown origin) expressed in LTK cells assessed as potentiation of GABA-induced channel current treated for 30 s prior to GABA stimulation for 2s by Q-patch assay; assay type: cell-based, Homo sapiens
[2] = target: GABA-A receptor; agonist GABA site; test: Positive allosteric modulation of recombinant alpha4beta3delta GABAA receptor (unknown origin) expressed in CHO cells assessed as potentiation of GABA-induced channel current treated for 30 s prior to GABA stimulation for 2s by manual patch assay; assay type: cell-based, Homo sapiens
[3] = target: GABA-A receptor; anion channel; test: Displacement of [3H]TBPS from GABAA receptor in Sprague-Dawley rat brain cortical membrane after 90 mins by liquid scintillation spectrometry
[4] = Retention time of the compound by LC-MS analysis; assay type: physicochemical
How it was run: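 Eluents were water and acetonitrile, each with TFA, run as a 5 to 95% acetonitrile gradient over 1.5 min at 1.5 mL/min. Capillary voltage was 3.5 kV and fragmentor voltage 50 V.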

[5] = Clearance in mouse liver microsomes at 10 uM after 60 mins by HPLC-MS/MS analysis; assay type: ADME
[6] = Ratio of drug level in brain to plasma in Sprague-Dawley rat at 5 mg/kg, iv after 30 mins by LC-MS/MS analysis; assay type: ADME, organism-based; set-up: dose 5 mg/kg, route intravenous; conditions: read-out: BPR
How it was run: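 Brain and plasma were sampled at a single point 30 min after the i.v. 5 mpk dose. The ratio was calculated from mean concentrations of 2 rats.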

[7] = Clearance in Sprague-Dawley rat at 5 mg/kg, iv and 20 mg/kg, po by LC-MS/MS analysis; assay type: ADME, organism-based; conditions: in vivo
How it was run: (§1)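 Rats were dosed i.v. at 5 mpk and orally at 20 mpk. Clearance and oral bioavailability were calculated from mean plasma concentrations of 2 rats.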

[8] = Aqueous solubility of the compound at pH 7.4 by HPLC-MS/MS analysis; assay type: physicochemical; conditions: buffer
[9] = Clearance in human liver microsomes at 10 uM after 60 mins by HPLC-MS/MS analysis; assay type: ADME
[10] = Lipophilicity, log D of the compound at 20 uM at pH 7.4 by HPLC-MS/MS analysis; assay type: physicochemical; conditions: buffer
[11] = Clearance in rat liver microsomes at 10 uM after 60 mins by HPLC-MS/MS analysis; assay type: ADME
[12] = Oral bioavailability in Sprague-Dawley rat at 20 mg/kg by LC-MS/MS analysis; assay type: ADME, organism-based; conditions: in vivo; how it was run: as §1

SMILES | EC50 [1] [nM] | EC50 [2] [nM] | IC50 [3] [nM] | Retention_time [4] [min] | CLhep predicted at 10 µM [5] [mL/min/kg] | Kp at 0.5 h [6] | clearance [7] [mL/min/kg] | solubility [8] [µM] | CLhep predicted at 10 µM [9] [mL/min/kg] | logD at 20 µM [10] | CLhep predicted at 10 µM [11] [mL/min/kg] | bioavailability [12] [%]
C[C@@]1(O)CC[C@H]2[C@H](CC[C@@H]3[C@@H]2CC[C@]2(C)[C@@H](C(=O)Cn4ncc5cccnc54)CC[C@@H]32)C1 | 1750 | 1870 | 16 | 0.9 |  |  |  |  |  |  |  | 
C[C@@]1(O)CC[C@H]2[C@H](CC[C@@H]3[C@@H]2CC[C@]2(C)[C@@H](C(=O)CN4CCCC4)CC[C@@H]32)C1 |  |  | 1290 | 0.745 |  |  |  |  |  |  |  | 
C[C@@]1(O)CC[C@H]2[C@@H](CC[C@@H]3[C@@H]2CC[C@]2(C)[C@@H](C(=O)Cn4nccn4)CC[C@@H]32)C1 | 592 | 1420 | 54 | 0.889 |  |  |  |  |  |  |  | 
C[C@@]1(O)CC[C@H]2[C@H](CC[C@@H]3[C@@H]2CC[C@]2(C)[C@@H](C(=O)Cn4cc5cccnc5n4)CC[C@@H]32)C1 | > 3000 | 1020 | 42 | 0.8 |  |  |  |  |  |  |  | 
CC(=O)[C@H]1CC[C@H]2[C@@H]3CC[C@H]4C[C@](C)(O)CC[C@]4(C)[C@H]3CC[C@]12C [GANAXOLONE] | 266 | 103 | 42 |  | 67.5 | 4 | 51.7 | 0.7 (≈ 0.233 µg/mL) | 6.5 | 5.3 | 55.7 | 10
C[C@@]1(O)CC[C@H]2[C@@H](CC[C@@H]3[C@@H]2CC[C@]2(C)[C@@H](C(=O)Cn4cccn4)CC[C@@H]32)C1 | > 3000 | 1150 | 149 | 0.89 |  |  |  |  |  |  |  | 
CC(=O)[C@H]1CC[C@H]2[C@@H]3CC[C@H]4C[C@](C)(O)CC[C@@H]4[C@H]3CC[C@]12C | 355 | 553 | 74 |  | 67.5 |  |  | 1 (≈ 0.319 µg/mL) | 8.33 | 5.1 | 52.8 | 
C[C@@]1(O)CC[C@H]2[C@@H](CC[C@@H]3[C@@H]2CC[C@]2(C)[C@@H](C(=O)Cn4cncn4)CC[C@@H]32)C1 | > 3000 | 781 | 174 | 0.84 |  |  |  |  |  |  |  | 
C[C@@]1(O)CC[C@H]2[C@H](CC[C@@H]3[C@@H]2CC[C@]2(C)[C@@H](C(=O)Cn4ccnn4)CC[C@@H]32)C1 | 1840 | 1830 | 27 | 0.84 |  |  |  |  |  |  |  | 
C[C@@]1(O)CC[C@H]2[C@H](CC[C@@H]3[C@@H]2CC[C@]2(C)[C@@H](C(=O)Cn4cc5ccccc5n4)CC[C@@H]32)C1 | 1900 | 2520 | 11 | 0.92 |  |  |  |  |  |  |  | 
CC(=O)[C@H]1CC[C@H]2[C@@H]3CC[C@H]4C[C@H](O)CC[C@]4(C)[C@H]3CC[C@]12C [BREXANOLONE] | 237 | 75.5 | 22 |  | 67.5 | 1.8 | 80 | 3.3 (≈ 1.05 µg/mL) | 8.33 | 4.9 | 55.7 | 2.3
C[C@@]1(O)CC[C@H]2[C@@H](CC[C@@H]3[C@@H]2CC[C@]2(C)[C@@H](C(=O)Cn4cnnn4)CC[C@@H]32)C1 | > 3000 | 2140 | 214 | 0.86 |  |  |  |  |  |  |  | 
CC(=O)[C@H]1CC[C@H]2[C@@H]3CC[C@@H]4C[C@](C)(O)CC[C@@H]4[C@H]3CC[C@]12C | 371 | 119 | 55 |  |  |  |  |  |  |  |  | 
C[C@@]1(O)CC[C@H]2[C@H](CC[C@@H]3[C@@H]2CC[C@]2(C)[C@@H](C(=O)Cn4ccnc4)CC[C@@H]32)C1 | > 3000 | 3130 | 21 | 0.76 |  |  |  |  |  |  |  | 
C[C@@]1(O)CC[C@H]2[C@@H](CC[C@@H]3[C@@H]2CC[C@]2(C)[C@@H](C(=O)CN4CCCC4)CC[C@@H]32)C1 |  |  | 2890 | 0.77 |  |  |  |  |  |  |  | 
C[C@@]1(O)CC[C@H]2[C@H](CC[C@@H]3[C@@H]2CC[C@]2(C)[C@@H](C(=O)Cn4ncc5ccncc54)CC[C@@H]32)C1 | > 3000 | > 3000 | 17 | 0.8 |  |  |  |  |  |  |  | 
C[C@@]1(O)CC[C@H]2[C@H](CC[C@@H]3[C@@H]2CC[C@]2(C)[C@@H](C(=O)Cn4cc5c(n4)CCCC5)CC[C@@H]32)C1 | 724 | 178 | 24 | 0.93 | 67.5 |  |  | 0.3 (≈ 0.132 µg/mL) | 10.8 | 5.7 | 55.7 | 
C[C@@]1(O)CC[C@H]2[C@H](CC[C@@H]3[C@@H]2CC[C@]2(C)[C@@H](C(=O)Cn4cccn4)CC[C@@H]32)C1 | 945 | 1460 | 32 | 0.88 |  |  |  |  |  |  |  | 
C[C@@]1(O)CC[C@H]2[C@H](CC[C@@H]3[C@@H]2CC[C@]2(C)[C@@H](C(=O)Cn4cc5cnccc5n4)CC[C@@H]32)C1 | > 3000 | 1350 | 24 | 1.06 |  |  |  |  |  |  |  | 
C[C@@]1(O)CC[C@H]2[C@H](CC[C@@H]3[C@@H]2CC[C@]2(C)[C@@H](C(=O)Cn4cnnn4)CC[C@@H]32)C1 | 2200 | 394 | 69 | 0.84 |  |  |  |  |  |  |  | 
C[C@@]1(O)CC[C@H]2[C@H](CC[C@@H]3[C@@H]2CC[C@]2(C)[C@@H](C(=O)Cn4ncc5ccccc54)CC[C@@H]32)C1 | 1530 | 508 | 15 | 0.95 |  |  |  |  |  |  |  | 
C[C@@]1(O)CC[C@H]2[C@H](CC[C@@H]3[C@@H]2CC[C@]2(C)[C@@H](C(=O)Cn4cncn4)CC[C@@H]32)C1 | > 3000 | > 3000 | 140 | 0.829 |  |  |  |  |  |  |  | 
C[C@@]1(O)CC[C@H]2[C@H](CC[C@@H]3[C@@H]2CC[C@]2(C)[C@@H](C(=O)Cn4ncc5ncccc54)CC[C@@H]32)C1 | 2510 | > 3000 | 25 | 0.85 |  |  |  |  |  |  |  | 
C[C@@]1(O)CC[C@H]2[C@H](CC[C@@H]3[C@@H]2CC[C@]2(C)[C@@H](C(=O)Cn4ncc5c4CCCC5)CC[C@@H]32)C1 | 1490 | > 3000 | 50 | 0.94 |  |  |  |  |  |  |  | 
C[C@@]1(O)CC[C@H]2[C@@H](CC[C@@H]3[C@@H]2CC[C@]2(C)[C@@H](C(=O)Cn4ccnc4)CC[C@@H]32)C1 | > 3000 | > 3000 | 108 | 0.76 |  |  |  |  |  |  |  | 
C[C@@]1(O)CC[C@H]2[C@@H](CC[C@@H]3[C@@H]2CC[C@]2(C)[C@@H](C(=O)Cn4ccnn4)CC[C@@H]32)C1 | 2740 | 1320 | 102 | 0.85 |  |  |  |  |  |  |  | 
C[C@@]1(O)CC[C@H]2[C@H](CC[C@@H]3[C@@H]2CC[C@]2(C)[C@@H](C(=O)Cn4ncc5cnccc54)CC[C@@H]32)C1 | > 3000 | 1400 | 33 | 0.75 |  |  |  |  |  |  |  | 
